The values that follow come from ChEMBL document CHEMBL1143002, “Discovery and structure-activity relationships of piperidinone- and piperidine-constrained phenethylamines as novel, potent, and selective dipeptidyl peptidase IV inhibitors” (J Med Chem, 2007).

The clearance is a measure of how efficiently the substance is removed, as volume per time. The bioavailability is dose-corrected exposure relative to a reference, in per cent. The low end stands for little systemic uptake, the high end for much systemic uptake. Broadly, the AUC is concentration integrated over time. Lower therefore signals low exposure. The term Ki denotes the dissociation constant of the complex between target and ligand, obtained from inhibition or displacement. One may read the half-life as how long it takes for the measured level to halve. Low readings indicate rapid decline, high ones slow decline. By Cmax is commonly meant the peak of the concentration-time curve.

Series [1] can be described thus: Plasma clearance in rat at 5 mg/kg, iv. It is filed as ADME, organism-based. More on the design: dose 5 mg/kg, route intravenous. In outline: (§1)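 Rats (n = 6) dosed at 5 mg/kg by iv and po routes. Plasma clearance and steady-state volume of distribution were taken from iv dosing. Cmax (maximal concentration) and terminal half-life were taken from oral dosing. AUC and oral bioavailability (F) are also reported.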

Series [2] can be described thus: Oral bioavailability in rat at 5 mg/kg, po. In kind it is ADME, organism-based. To be noted: in vivo. In outline: as §1
In series [3] the test system is Rattus norvegicus. Briefly: AUC in rat at 5 mg/kg, po. It is filed as ADME, organism-based, Plasma. More on the design: dose 5 mg/kg, route oral. To be noted: in vivo. In outline:
as §1

In series [4] the target is Dipeptidyl peptidase 8 (Homo sapiens, UniProt Q6V1X1). Briefly: Inhibition of DPP8.
Series [5] in a line: Half life in rat at 5 mg/kg, po. It is filed as ADME, organism-based. More on the design: dose 5 mg/kg, route oral. As to conditions: in vivo. In outline:
as §1

Series [6] has as its target Dipeptidyl peptidase 9 (Homo sapiens, UniProt Q86TI2). The experiment in a line: Inhibition of DPP9.
Series [7] is described as follows: Cmax in rat at 5 mg/kg, po. It is filed as ADME, organism-based. As to conditions: in vivo. Set-up: dose 5 mg/kg, route oral. In outline:
as §1

Series [8] can be described thus: Volume of distribution at steady state in rat at 5 mg/kg, iv. Set-up: dose 5 mg/kg, route intravenous. It is filed as ADME, organism-based. To be noted: in vivo, read-out: Vss. In outline:
as §1

Sequence of Dipeptidyl peptidase 8 (Q6V1X1 whole entry): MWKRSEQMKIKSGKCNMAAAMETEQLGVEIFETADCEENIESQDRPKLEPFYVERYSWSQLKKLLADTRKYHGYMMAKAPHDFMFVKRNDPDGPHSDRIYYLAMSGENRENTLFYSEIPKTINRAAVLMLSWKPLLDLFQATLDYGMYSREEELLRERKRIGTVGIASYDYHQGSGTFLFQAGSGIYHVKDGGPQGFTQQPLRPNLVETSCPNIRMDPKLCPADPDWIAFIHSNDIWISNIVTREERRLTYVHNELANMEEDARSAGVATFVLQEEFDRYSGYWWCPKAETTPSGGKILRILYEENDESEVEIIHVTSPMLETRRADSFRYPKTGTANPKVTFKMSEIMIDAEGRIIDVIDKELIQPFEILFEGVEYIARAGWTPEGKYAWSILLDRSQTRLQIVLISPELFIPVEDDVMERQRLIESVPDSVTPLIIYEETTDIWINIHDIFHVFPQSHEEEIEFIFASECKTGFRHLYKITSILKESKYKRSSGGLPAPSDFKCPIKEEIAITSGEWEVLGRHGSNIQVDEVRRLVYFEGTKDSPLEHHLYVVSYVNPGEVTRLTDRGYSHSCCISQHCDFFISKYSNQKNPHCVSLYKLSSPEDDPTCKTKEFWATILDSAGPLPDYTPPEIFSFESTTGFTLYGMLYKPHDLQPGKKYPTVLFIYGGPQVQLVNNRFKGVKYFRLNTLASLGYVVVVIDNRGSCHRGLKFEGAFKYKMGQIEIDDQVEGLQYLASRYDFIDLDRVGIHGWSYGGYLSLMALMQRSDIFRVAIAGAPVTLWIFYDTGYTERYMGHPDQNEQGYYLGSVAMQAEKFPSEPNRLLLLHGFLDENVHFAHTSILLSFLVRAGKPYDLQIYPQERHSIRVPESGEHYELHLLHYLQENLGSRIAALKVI
Sequence of Dipeptidyl peptidase 9 (Q86TI2 whole entry): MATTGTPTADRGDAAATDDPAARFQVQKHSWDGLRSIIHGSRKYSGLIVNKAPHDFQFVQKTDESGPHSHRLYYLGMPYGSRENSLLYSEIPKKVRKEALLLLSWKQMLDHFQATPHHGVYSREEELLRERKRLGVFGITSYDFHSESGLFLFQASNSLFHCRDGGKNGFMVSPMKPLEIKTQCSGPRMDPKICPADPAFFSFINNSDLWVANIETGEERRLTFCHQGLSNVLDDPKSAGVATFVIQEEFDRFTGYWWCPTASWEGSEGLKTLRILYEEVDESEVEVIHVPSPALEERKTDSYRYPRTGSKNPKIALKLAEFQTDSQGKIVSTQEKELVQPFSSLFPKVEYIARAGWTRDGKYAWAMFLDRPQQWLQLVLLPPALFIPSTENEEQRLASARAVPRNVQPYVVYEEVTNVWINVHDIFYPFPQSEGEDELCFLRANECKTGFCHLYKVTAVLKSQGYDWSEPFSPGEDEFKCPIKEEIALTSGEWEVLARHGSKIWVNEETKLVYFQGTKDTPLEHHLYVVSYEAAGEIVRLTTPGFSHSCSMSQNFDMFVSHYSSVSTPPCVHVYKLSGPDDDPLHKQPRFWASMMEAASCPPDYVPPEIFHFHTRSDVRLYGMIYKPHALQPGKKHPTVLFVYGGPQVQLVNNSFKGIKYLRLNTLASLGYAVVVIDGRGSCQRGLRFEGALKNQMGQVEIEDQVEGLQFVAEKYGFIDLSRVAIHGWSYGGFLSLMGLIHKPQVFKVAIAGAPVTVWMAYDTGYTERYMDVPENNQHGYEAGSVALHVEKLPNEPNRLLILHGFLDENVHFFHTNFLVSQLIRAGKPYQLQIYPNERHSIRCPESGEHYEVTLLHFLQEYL

Consider `CS(=O)(=O)c1cccc(-c2cc(N3C[C@H](N)[C@@H](c4cc(F)c(F)cc4F)CC3=O)ncn2)c1`, for which the clearance in series [1] was 3.17 mL/min/kg. In addition, in series [2], the bioavailability amounted to 90.3%. This compound came in with an AUC in series [3] of 24400 ng·h/mL. Besides, the Ki in series [4] and in series [6] was > 30 µM each time. In series [5], this compound gave a half-life of 7.8 h. In series [7], this compound registered a Cmax of 2000 ng/mL. Moreover, in series [8], the Vd stood at 1.28 L/kg.
Consider `N[C@H]1CN(c2cc(N3CC[C@@H](O)C3)ncn2)C(=O)C[C@@H]1c1cc(F)c(F)cc1F`, for which the Ki in series [4] is > 30 µM.
In turn, `CS(=O)(=O)c1cccc(CCN2C[C@H](N)[C@@H](c3cc(F)c(F)cc3F)CC2=O)c1` had a clearance in series [1] of 30.2 mL/min/kg. The bioavailability in series [2] worked out at 27.6%. Besides, the AUC in series [3] came to 771 ng·h/mL. In series [5], this compound had a half-life of 1.8 h. Besides, the Cmax in series [7] was determined as 710 ng/mL. Also, in series [8], the Vd stood at 1.24 L/kg.
The compound `Cl.N[C@H]1CN(CCc2ccc3c(c2)OCO3)C(=O)C[C@@H]1c1cc(F)c(F)cc1F` gave a clearance in series [1] of 36.3 mL/min/kg. The compound also registered a bioavailability in series [2] of 9%. Moreover, the AUC in series [3] was found to be 223 ng·h/mL. Moreover, in series [5], the half-life was 0.42 h. The same compound came in with a Cmax in series [7] of 192 ng/mL. The Vd in series [8] amounted to 1.04 L/kg.
